# According to ChEMBL document CHEMBL1139268, “Camphor sulfonamide derivatives as novel, potent and selective CXCR3 antagonists” (Bioorg Med Chem Lett, 2009):
# How the values were obtained:
# [1] = target: T1, C-X-C chemokine receptor type 3 (Homo sapiens, UniProt P49682); experiment: Antagonist activity at human recombinant CXCR3 receptor expressed in CHO-K1 cells assessed as human IP10-induced calcium flux by FLIPR assay; type: functional, cell-based
# T1 sequence (P49682 whole entry): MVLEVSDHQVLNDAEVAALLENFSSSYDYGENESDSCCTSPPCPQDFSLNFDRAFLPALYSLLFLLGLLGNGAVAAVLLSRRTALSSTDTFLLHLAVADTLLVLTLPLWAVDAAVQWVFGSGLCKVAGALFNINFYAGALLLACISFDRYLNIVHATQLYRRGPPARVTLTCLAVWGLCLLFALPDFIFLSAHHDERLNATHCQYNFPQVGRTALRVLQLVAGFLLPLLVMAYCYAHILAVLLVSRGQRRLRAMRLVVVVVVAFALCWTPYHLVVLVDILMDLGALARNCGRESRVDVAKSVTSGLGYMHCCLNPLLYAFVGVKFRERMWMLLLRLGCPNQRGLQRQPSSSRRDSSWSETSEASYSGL
# [2] = target: T2, C-X-C chemokine receptor type 3 (Mus musculus, UniProt O88410); experiment: Antagonist activity at mouse recombinant CXCR3 expressed in human U2OS cells; type: functional, cell-based
# T2 sequence (O88410 whole entry): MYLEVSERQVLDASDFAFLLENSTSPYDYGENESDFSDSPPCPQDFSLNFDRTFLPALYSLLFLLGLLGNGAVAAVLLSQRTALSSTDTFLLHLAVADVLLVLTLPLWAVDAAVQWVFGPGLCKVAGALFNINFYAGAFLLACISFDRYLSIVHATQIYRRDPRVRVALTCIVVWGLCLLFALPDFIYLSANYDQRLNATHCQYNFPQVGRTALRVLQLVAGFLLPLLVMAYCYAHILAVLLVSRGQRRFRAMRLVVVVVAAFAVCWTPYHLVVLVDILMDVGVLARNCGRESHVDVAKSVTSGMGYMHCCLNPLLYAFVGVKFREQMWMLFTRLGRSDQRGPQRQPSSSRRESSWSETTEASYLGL
# In short: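 Human U2OS cells were transiently transduced with a mixture of recombinant BacMam viruses, one expressing murine CXCR3 and one expressing chimeric G-protein Gqi5.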
# [3] = target: T1, C-X-C chemokine receptor type 3; experiment: Antagonist activity at human recombinant CXCR3 receptor assessed as human IP10-induced calcium mobilization by FLIPR assay; type: functional; details: read-out: pA2 (converted)
# [4] = Permeability across artificial membrane; type: ADME; details: PAMPA; read-out: permeability
# [5] = Aqueous solubility of the compound; type: physicochemical; details: buffer
# Cytochrome P450 1A2 = target: T3, Cytochrome P450 1A2 (Homo sapiens, UniProt P05177); experiment: Inhibition of CYP1A2; type: ADME
# T3 sequence (P05177 whole entry): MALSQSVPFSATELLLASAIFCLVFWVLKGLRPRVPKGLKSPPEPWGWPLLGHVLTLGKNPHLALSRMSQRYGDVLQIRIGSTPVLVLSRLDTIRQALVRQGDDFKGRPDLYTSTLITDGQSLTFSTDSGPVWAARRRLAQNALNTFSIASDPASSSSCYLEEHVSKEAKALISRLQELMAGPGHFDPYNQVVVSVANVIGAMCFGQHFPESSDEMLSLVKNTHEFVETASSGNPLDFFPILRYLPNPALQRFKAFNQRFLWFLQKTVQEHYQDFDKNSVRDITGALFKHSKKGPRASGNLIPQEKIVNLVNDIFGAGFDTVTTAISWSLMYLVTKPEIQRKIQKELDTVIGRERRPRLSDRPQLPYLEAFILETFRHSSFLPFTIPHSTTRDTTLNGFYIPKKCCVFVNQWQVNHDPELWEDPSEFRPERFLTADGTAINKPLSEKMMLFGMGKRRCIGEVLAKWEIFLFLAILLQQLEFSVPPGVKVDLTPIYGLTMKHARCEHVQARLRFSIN
# Cytochrome P450 3A4 [6] = target: T4, Cytochrome P450 3A4 (Homo sapiens, UniProt P08684); experiment: Inhibition of CYP3A4 red; type: ADME
# Cytochrome P450 3A4 [7] = target: T4, Cytochrome P450 3A4; experiment: Inhibition of CYP3A4 green; type: ADME
# Cytochrome P450 2C9 = Cytochrome P450 2C9 (Homo sapiens, UniProt P11712); experiment: Inhibition of CYP2C9; type: ADME
# Cytochrome P450 2C19 = Cytochrome P450 2C19 (Homo sapiens, UniProt P33261); experiment: Inhibition of CYP2C19; type: ADME
# Cytochrome P450 2D6 = Cytochrome P450 2D6 (Homo sapiens, UniProt P10635); experiment: Inhibition of CYP2D6; type: ADME
# [8] = target: Voltage-gated inwardly rectifying potassium channel KCNH2 (Homo sapiens, UniProt Q12809); experiment: Binding affinity to human ERG
# [9] = Clearance in rat at 1.1 mg/kg, iv and 2.0 mg/kg, po; type: ADME, organism-based; details: in vivo
# Rattus norvegicus = experiment: Half life in rat at 1.1 mg/kg, iv and 2.0 mg/kg, po; type: ADME, organism-based; details: in vivo
# [10] = Volume of distribution at steady state in rat a 1.1 mg/kg, iv and 2.0 mg/kg, po; type: ADME, organism-based; details: in vivo, read-out: Vdss
# [11] = Oral bioavailability in rat at 2.0 mg/kg; type: ADME, organism-based; details: in vivo
# T4 sequence (P08684 whole entry): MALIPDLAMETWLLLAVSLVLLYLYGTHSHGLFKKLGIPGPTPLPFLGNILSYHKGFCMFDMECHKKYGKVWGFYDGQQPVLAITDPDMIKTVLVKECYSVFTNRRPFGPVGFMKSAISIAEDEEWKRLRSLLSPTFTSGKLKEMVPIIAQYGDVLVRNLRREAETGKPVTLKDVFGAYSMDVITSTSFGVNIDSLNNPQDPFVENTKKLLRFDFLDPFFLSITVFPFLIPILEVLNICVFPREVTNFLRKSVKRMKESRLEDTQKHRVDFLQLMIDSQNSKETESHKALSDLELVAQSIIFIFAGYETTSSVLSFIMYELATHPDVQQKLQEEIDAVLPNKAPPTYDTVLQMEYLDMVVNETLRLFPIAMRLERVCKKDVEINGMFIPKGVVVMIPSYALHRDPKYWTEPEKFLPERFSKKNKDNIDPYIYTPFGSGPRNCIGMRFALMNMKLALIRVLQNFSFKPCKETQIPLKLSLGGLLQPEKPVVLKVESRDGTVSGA
# Voltage-gated inwardly rectifying potassium channel KCNH2, sequence (Q12809 whole entry): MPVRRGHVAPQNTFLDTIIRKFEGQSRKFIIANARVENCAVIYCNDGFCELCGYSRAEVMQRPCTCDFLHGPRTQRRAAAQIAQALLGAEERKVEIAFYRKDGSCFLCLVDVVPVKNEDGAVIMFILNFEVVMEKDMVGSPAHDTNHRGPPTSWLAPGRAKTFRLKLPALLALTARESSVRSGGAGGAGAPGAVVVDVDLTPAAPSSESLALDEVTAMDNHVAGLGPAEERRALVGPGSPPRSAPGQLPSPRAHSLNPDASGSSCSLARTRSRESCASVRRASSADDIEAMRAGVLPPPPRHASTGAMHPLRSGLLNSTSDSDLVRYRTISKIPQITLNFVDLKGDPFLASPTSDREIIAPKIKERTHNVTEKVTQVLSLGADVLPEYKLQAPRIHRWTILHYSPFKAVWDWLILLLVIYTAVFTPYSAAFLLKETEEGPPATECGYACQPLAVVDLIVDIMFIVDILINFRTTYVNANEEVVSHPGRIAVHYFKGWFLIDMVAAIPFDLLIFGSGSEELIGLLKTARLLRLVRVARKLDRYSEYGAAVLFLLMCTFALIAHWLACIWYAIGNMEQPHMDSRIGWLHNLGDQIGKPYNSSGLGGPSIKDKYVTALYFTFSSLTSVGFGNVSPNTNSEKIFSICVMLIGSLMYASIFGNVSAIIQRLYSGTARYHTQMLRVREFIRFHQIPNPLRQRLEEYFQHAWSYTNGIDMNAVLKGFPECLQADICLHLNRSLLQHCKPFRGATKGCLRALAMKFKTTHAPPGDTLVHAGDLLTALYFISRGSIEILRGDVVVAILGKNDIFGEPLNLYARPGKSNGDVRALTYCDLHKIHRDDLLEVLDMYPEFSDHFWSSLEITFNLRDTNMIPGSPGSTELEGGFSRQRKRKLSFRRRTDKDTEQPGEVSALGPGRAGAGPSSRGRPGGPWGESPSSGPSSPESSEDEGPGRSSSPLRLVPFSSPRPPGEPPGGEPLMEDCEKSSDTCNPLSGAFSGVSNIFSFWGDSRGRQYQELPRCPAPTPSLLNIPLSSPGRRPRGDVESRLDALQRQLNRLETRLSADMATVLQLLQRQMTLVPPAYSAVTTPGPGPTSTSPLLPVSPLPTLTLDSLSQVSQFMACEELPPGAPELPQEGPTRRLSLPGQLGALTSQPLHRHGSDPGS
# Cytochrome P450 2C19, sequence (P33261 whole entry): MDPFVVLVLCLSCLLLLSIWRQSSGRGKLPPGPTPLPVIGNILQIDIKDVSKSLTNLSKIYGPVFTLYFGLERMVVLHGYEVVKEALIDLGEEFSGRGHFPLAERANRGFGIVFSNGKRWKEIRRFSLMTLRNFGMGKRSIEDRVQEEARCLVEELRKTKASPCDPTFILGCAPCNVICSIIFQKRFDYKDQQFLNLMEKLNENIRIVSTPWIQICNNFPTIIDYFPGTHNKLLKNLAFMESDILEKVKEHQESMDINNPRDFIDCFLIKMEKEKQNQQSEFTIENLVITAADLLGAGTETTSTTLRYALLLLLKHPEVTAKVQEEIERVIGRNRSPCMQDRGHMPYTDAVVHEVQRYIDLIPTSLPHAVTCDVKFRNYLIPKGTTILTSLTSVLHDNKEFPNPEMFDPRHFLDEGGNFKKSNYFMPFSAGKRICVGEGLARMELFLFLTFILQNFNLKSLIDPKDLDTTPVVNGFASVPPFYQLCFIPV
# Cytochrome P450 2D6, sequence (P10635 whole entry): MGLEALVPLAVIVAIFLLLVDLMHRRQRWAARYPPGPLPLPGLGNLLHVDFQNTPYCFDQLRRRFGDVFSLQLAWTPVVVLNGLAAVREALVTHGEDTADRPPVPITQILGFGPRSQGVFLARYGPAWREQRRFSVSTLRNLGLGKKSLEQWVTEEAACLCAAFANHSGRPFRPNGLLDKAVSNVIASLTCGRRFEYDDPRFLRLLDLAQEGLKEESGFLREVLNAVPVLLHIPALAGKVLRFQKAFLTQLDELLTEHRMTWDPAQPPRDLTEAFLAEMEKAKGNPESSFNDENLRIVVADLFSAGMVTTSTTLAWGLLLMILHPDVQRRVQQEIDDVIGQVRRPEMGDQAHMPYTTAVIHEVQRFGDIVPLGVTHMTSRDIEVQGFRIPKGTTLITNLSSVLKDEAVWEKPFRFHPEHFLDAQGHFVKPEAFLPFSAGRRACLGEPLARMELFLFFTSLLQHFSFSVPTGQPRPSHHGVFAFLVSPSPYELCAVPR
# Cytochrome P450 2C9, sequence (P11712 whole entry): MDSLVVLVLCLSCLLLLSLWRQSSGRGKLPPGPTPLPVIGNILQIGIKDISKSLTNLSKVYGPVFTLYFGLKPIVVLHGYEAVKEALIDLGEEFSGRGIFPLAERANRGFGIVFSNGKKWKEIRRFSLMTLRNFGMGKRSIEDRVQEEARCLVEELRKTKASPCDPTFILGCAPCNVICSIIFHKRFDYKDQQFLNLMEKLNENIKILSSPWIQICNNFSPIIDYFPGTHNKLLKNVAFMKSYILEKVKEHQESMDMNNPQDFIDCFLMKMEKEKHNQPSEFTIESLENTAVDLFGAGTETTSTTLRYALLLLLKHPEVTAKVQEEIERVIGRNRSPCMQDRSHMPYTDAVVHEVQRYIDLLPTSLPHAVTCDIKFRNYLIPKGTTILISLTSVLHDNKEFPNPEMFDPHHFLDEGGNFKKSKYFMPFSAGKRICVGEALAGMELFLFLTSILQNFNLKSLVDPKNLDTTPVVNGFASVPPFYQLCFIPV
SMILES,IC50 [1],IC50 [2],other results
CC1(C)[C@@H]2CC[C@@]1(CS(=O)(=O)N1CCN(c3ncc(C(F)(F)F)cc3F)CC1)C(=O)C2,0.158 µM,0.794 µM,
C[C@H]1CN(S(=O)(=O)C[C@]23CC[C@H](CC2=O)C3(C)C)CCN1c1ccc(C(F)(F)F)cn1,0.158 µM,2.51 µM,
C[C@H]1CN(S(=O)(=O)C[C@]23CC[C@H](CC24OCCO4)C3(C)C)CCN1c1ncc(C(F)(F)F)cc1F,0.0398 µM,1.58 µM,
C[C@H]1CN(S(=O)(=O)C[C@]23CC[C@H](CC2=O)C3(C)C)CCN1c1ncc(C(F)(F)F)cn1,0.126 µM,1 µM,
C[C@H]1CN(S(=O)(=O)C[C@]23CC[C@H](C[C@H]2O)C3(C)C)CCN1c1ccc(C(F)(F)F)cn1,0.316 µM,0.631 µM,
CC1(C)[C@@H]2CC[C@@]1(CS(=O)(=O)N1CCN(c3ccc(C(F)(F)F)cn3)CC1)C(=O)C2,0.251 µM,1.26 µM,Kb [3]: 0.126 µM
CC1(C)[C@@H]2CC[C@@]1(CS(=O)(=O)N1CCN(c3ncc(C(F)(F)F)cc3F)[C@H](CO)C1)C(=O)C2,0.316 µM,6.31 µM,Papp [4]: 56 ×10⁻⁶ cm/s; solubility [5]: 40 µg/mL
C[C@H]1CN(S(=O)(=O)C[C@]23CC[C@H](C[C@@H]2O)C3(C)C)CCN1c1ncc(C(F)(F)F)cc1F,0.0316 µM,0.2 µM,Kb [3]: 0.02 µM; IC50 (Cytochrome P450 1A2): > 25 µM; IC50 (Cytochrome P450 3A4 [6]): > 25 µM; IC50 (Cytochrome P450 3A4 [7]): 13.6 µM; IC50 (Cytochrome P450 2C9): 4 µM; IC50 (Cytochrome P450 2C19): 4 µM; IC50 (Cytochrome P450 2D6): > 25 µM
C[C@H]1CN(S(=O)(=O)C[C@]23CC[C@H](CC2O)C3(C)C)CCN1c1ccc(C(F)(F)F)cn1 (stereo not given in full),0.158 µM,0.631 µM,
CC1(C)[C@@H]2CC[C@@]1(CS(=O)(=O)N1CCN(c3cc4ccccc4cn3)CC1)C(=O)C2,15.8 µM,,
CCNC1C[C@H]2CC[C@]1(CS(=O)(=O)N1CCN(c3ccc(C(F)(F)F)cn3)CC1)C2(C)C (stereo not given in full),7.94 µM,,
Cc1ccc(N2CCN(S(=O)(=O)C[C@]34CC[C@H](CC3=O)C4(C)C)CC2)nc1,> 31.6 µM,,
CC1(C)[C@@H]2CC[C@@]1(CS(=O)(=O)N1CCN(c3ccc(C(F)(F)F)c(Cl)n3)CC1)C(=O)C2,0.251 µM,,
CC1(C)[C@@H]2CC[C@@]1(CS(=O)(=O)N1CCN(c3cccc(C(F)(F)F)n3)CC1)C(=O)C2,25.1 µM,,
C[C@H]1CN(S(=O)(=O)C[C@]23CC[C@H](CC2O)C3(C)C)CCN1c1ncc(C(F)(F)F)cc1F (stereo not given in full),0.0501 µM,0.158 µM,
CC(=O)c1ccc(N2CCN(S(=O)(=O)C[C@]34CC[C@H](CC3=O)C4(C)C)CC2)nc1,> 31.6 µM,,
CC1(C)[C@@H]2CC[C@@]1(CS(=O)(=O)N1CCC(Nc3ccc(C(F)(F)F)cn3)CC1)C(=O)C2,31.6 µM,,
CN(CCN(C)S(=O)(=O)C[C@]12CC[C@H](CC1=O)C2(C)C)c1ccc(C(F)(F)F)cn1,> 31.6 µM,,
CC1(C)[C@@H]2CC[C@@]1(CS(=O)(=O)N1CCN(c3nc4ccccc4s3)CC1)C(=O)C2,> 12.6 µM,,
CC(=O)NC1C[C@H]2CC[C@]1(CS(=O)(=O)N1CCN(c3ccc(C(F)(F)F)cn3)CC1)C2(C)C (stereo not given in full),2 µM,,
C[C@H]1CN(S(=O)(=O)C[C@]23CC[C@H](C[C@@H]2O)C3(C)C)CCN1c1ccc(C(F)(F)F)cn1,0.0316 µM,0.2 µM,
CC1(C)[C@@H]2CC[C@@]1(CS(=O)(=O)N1CCN(c3ccc(C(F)(F)F)cn3)CC1)C(O)C2 (stereo not given in full),0.158 µM,,
CC1(C)[C@@H]2CC[C@@]1(CS(=O)(=O)N1CCN(c3ccc(C(F)(F)F)cn3)CC1)C(N)C2 (stereo not given in full),0.794 µM,,
CC1(C)[C@@H]2CC[C@@]1(CS(=O)(=O)N1CCN(c3ccccn3)CC1)C(=O)C2,> 31.6 µM,,
CC1CN(S(=O)(=O)C[C@]23CC[C@H](CC2=O)C3(C)C)CCN1c1ccc(C(F)(F)F)cn1 (stereo not given in full),0.316 µM,,
C[C@H]1CN(S(=O)(=O)C[C@]23CC[C@H](CC2=O)C3(C)C)CCN1c1ncc(C(F)(F)F)cc1F,0.0794 µM,0.501 µM,Kb [3]: 0.0251 µM; IC50 [8]: > 63 µM; IC50 (Cytochrome P450 1A2): 0.16 µM; IC50 (Cytochrome P450 3A4 [6]): 0.32 µM; Papp [4]: 35.2 ×10⁻⁶ cm/s; solubility [5]: 4 µg/mL; clearance [9]: 108 mL/min/kg; t1/2 (Rattus norvegicus): 30 min; Vd [10]: 2.2 L/kg; bioavailability [11]: 8%
C[C@H]1CN(S(=O)(=O)C[C@]23CC[C@H](C[C@H]2O)C3(C)C)CCN1c1ncc(C(F)(F)F)cc1F,0.0631 µM,1.58 µM,
